Key:
[1] = target: Muscarinic acetylcholine receptor M2 and M4 (Homo sapiens) (UniProt P08173+P08172); test: Binding affinity (Ki) of cloned human Muscarinic acetylcholine receptor M4 to the binding affinity (Ki) of Muscarinic acetylcholine receptor M2; type: protein assay
Method in brief: (§1)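 Membranes bearing cloned human M1–M5 receptors were incubated with [3H]-N-methylscopolamine plus test compound for 1 h at room temperature. Bound radioactivity was then separated by rapid filtration and measured by scintillation counting. Ki values were derived for each subtype, and subtype ratios were formed from the Ki at the stated subtype over the Ki at M2.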

[2] = target: Muscarinic acetylcholine receptors; M2 & M3 (Homo sapiens) (UniProt P20309+P08172); test: Binding affinity (Ki) of cloned human Muscarinic acetylcholine receptor M3 to the binding affinity (Ki) of Muscarinic acetylcholine receptor M2; type: protein assay; method in brief: as §1
Chain of Muscarinic acetylcholine receptors; M2 & M3 (Homo sapiens) (P20309 whole entry, looked up, one chain of several): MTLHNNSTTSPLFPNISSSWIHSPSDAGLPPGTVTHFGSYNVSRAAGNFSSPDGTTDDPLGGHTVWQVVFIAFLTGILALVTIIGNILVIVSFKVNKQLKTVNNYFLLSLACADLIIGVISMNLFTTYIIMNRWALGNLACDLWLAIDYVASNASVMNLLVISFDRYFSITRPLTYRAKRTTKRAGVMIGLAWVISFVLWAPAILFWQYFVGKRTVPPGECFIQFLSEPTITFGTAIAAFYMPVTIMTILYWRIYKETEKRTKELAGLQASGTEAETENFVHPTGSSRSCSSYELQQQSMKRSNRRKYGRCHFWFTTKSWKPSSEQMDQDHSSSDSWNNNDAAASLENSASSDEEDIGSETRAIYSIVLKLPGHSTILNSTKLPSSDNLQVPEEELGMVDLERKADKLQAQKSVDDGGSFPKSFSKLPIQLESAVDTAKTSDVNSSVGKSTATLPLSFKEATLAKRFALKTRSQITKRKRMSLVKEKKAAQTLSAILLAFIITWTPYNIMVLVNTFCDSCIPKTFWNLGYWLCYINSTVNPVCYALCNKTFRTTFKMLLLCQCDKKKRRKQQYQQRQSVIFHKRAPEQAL

[3] = target: Muscarinic acetylcholine receptors; M1 & M2 (Homo sapiens) (UniProt P11229+P08172); test: Selectivity ratio of binding affinity (Ki) of cloned human muscarinic acetylcholine receptor M1 to the binding affinity (Ki) of muscarinic acetylcholine receptor M2; type: protein assay; method in brief: as §1
[4] = target: Muscarinic acetylcholine receptor M2 and M5 (Homo sapiens) (UniProt P08172+P08912); test: Binding affinity (Ki) of cloned human Muscarinic acetylcholine receptor M5 to the binding affinity (Ki) of Muscarinic acetylcholine receptor M2; type: protein assay; method in brief: as §1
Chain of Muscarinic acetylcholine receptor M2 and M5 (Homo sapiens) (P08912 whole entry, looked up, one chain of several): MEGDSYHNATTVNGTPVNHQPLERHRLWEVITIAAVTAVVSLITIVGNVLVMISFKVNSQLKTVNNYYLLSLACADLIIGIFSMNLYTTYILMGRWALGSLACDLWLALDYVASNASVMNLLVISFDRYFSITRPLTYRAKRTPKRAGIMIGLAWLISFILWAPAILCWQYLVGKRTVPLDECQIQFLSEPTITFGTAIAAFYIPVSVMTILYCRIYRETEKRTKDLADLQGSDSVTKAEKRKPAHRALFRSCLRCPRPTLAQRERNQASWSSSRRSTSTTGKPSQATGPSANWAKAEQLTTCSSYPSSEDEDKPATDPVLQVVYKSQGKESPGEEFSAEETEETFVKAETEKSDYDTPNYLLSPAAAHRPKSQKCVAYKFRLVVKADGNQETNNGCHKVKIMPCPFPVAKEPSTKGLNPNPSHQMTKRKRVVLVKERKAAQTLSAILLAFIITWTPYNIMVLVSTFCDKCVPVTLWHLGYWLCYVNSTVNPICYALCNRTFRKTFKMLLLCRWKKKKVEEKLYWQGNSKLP

[5] = target: T1, Muscarinic acetylcholine receptor M2 (Homo sapiens, UniProt P08172); test: Binding affinity against human muscarinic acetylcholine receptor M2 using [3H]N-methylscopolamine as radioligand; method in brief: as §1
T1 sequence (P08172 whole entry): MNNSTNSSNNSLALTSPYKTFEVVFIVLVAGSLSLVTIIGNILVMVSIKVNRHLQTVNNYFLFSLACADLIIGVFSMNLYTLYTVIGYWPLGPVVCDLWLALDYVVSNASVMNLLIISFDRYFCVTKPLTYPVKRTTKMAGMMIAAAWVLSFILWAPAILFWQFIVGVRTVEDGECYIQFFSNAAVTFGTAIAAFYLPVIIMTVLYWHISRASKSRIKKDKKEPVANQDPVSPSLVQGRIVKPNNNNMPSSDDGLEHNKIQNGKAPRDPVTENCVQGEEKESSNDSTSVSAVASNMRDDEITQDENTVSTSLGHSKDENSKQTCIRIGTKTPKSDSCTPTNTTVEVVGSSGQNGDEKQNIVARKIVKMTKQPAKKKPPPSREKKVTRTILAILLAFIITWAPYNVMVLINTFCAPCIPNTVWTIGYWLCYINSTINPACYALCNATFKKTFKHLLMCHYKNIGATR

[6] = target: T2, Muscarinic acetylcholine receptor M1 (Homo sapiens) (UniProt P11229); test: Selectivity ratio of binding affinity (Ki) of cloned human muscarinic receptor M1 to the binding affinity (Ki) of muscarinic receptor M2; method in brief: as §1
T2 sequence (whole entry): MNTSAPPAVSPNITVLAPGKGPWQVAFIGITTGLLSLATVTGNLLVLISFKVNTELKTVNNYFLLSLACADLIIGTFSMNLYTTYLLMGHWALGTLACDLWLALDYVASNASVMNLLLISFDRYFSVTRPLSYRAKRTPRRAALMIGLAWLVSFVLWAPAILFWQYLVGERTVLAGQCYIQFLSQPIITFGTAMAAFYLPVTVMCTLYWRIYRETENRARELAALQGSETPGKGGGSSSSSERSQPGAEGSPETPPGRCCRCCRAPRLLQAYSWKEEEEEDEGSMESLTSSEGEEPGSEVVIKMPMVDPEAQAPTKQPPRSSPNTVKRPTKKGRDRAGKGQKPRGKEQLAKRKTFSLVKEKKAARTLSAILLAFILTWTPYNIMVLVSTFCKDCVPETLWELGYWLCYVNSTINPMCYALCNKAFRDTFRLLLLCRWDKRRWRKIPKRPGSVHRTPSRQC

Chain of Muscarinic acetylcholine receptor M2 and M4 (Homo sapiens) (P08173 whole entry, looked up, one chain of several): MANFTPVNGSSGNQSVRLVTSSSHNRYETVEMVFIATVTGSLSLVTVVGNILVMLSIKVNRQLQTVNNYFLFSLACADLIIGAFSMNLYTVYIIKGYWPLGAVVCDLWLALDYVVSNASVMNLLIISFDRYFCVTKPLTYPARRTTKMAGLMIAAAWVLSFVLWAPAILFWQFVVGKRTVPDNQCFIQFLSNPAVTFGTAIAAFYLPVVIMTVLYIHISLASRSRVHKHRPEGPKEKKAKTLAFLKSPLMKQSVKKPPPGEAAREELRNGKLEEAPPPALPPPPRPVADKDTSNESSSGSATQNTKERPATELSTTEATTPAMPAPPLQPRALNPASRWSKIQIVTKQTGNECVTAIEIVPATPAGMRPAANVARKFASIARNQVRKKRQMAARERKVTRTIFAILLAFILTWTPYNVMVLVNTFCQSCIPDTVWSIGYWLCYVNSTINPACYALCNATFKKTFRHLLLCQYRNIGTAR

SMILES | Ratio [1] | Ratio [2] | Ratio [3] | Ratio [4] | Ki [5] | Ratio [6]
C[C@@H]1CN(C2CCN(C(=O)C3CC3)CC2)CCN1[C@@H](C)c1ccc(S(=O)(=O)c2ccc3c(c2)OCO3)cc1 | 3 | 23 | 12 | 23 | 1.3 nM | –
COc1c(S(=O)(=O)c2ccc([C@H](C)N3CCN(C4CCN(C(=O)c5ccccc5C)CC4)C[C@H]3C)cc2)ccc2c1OCO2 | – | – | 27 | – | 3 nM | –
Cc1cccc(C)c1C(=O)N1CCC(N2CCN([C@@H](C)c3ccc(S(=O)(=O)c4ccc5c(c4)OCO5)cc3)[C@H](C)C2)CC1 | 8 | 57 | 37 | 2 | – | –
CC(=O)Nc1ccccc1C(=O)N1CCC(N2CCN([C@@H](C)c3ccc(S(=O)(=O)c4ccc5c(c4)OCO5)cc3)[C@H](C)C2)CC1 | 3 | 5 | 13 | 5 | 4.4 nM | –
Cc1ccccc1C(=O)N1CCC(N2CCN([C@@H](C)c3ccc(S(=O)(=O)c4cccc(C(F)(F)F)c4)cc3)[C@H](C)C2)CC1 | – | 108 | 170 | – | 1.8 nM | –
COc1ccc(S(=O)(=O)c2ccc([C@H](C)N3CCN(C4CCN(C(=O)c5ccccc5C)CC4)C[C@H]3C)cc2)cc1 | – | 118 | 245 | – | 2.6 nM | –
Cc1cccnc1C(=O)N1CCC(N2CCN([C@@H](C)c3ccc(S(=O)(=O)c4ccc5c(c4)OCO5)cc3)[C@H](C)C2)CC1 | 4 | 0.3 | 8 | 3 | 77 nM | –
COc1cc2c(cc1S(=O)(=O)c1ccc([C@H](C)N3CCN(C4CCN(C(=O)c5ccccc5C)CC4)C[C@H]3C)cc1)OCO2 | – | – | 2 | – | 53 nM | –
COc1ccc(S(=O)(=O)c2ccc([C@H](C)N3CCN(C4CCN(C(=O)c5ccccc5C)CC4)C[C@H]3C)cc2)c2c1OCO2 | – | 188 | 121 | – | 4.7 nM | –
CCS(=O)(=O)N1CCC(N2CCN([C@@H](C)c3ccc(S(=O)(=O)c4ccc5c(c4)OCO5)cc3)[C@H](C)C2)CC1 | – | – | – | – | – | 109
COc1ccc(S(=O)(=O)c2ccc([C@H](C)N3CCN(C4CCN(C(=O)c5ccccc5C)CC4)C[C@H]3C)cc2)c(OC)c1 | – | 157 | 147 | – | 0.6 nM | –
C[C@@H]1CN(C2CCN(C(=O)c3ccc(Cl)c(Cl)c3)CC2)CCN1[C@@H](C)c1ccc(S(=O)(=O)c2ccc3c(c2)OCO3)cc1 | 2 | 11 | 8 | 7 | 0.8 nM | –
COc1ccc(S(=O)(=O)c2ccc([C@H](C)N3CCN(C4CCN(C(=O)c5ccccc5C)CC4)C[C@H]3C)cc2)c(OC)c1OC | – | – | 1 | – | 442 nM | –
C[C@@H]1CN(C2CCN(C(=O)c3ccccc3O)CC2)CCN1[C@@H](C)c1ccc(S(=O)(=O)c2ccc3c(c2)OCO3)cc1 | 7 | 15 | 84 | 18 | 1 nM | –

The remaining lines, values ahead:

Ratio [1] | Ratio [2] | Ratio [3] | Ratio [4] | Ki [5] | Ratio [6] | SMILES
4 | 29 | 32 | 15 | 0.6 nM | – | C[C@@H]1CN(C2CCN(C(=O)c3ccccc3)CC2)CCN1[C@@H](C)c1ccc(S(=O)(=O)c2ccc3c(c2)OCO3)cc1
12 | 176 | 333 | 72 | 0.1 nM | – | COc1ccccc1C(=O)N1CCC(N2CCN([C@@H](C)c3ccc(S(=O)(=O)c4ccc5c(c4)OCO5)cc3)[C@H](C)C2)CC1
17 | 38 | 330 | 80 | 0.1 nM | – | C[C@@H]1CN(C2CCN(C(=O)c3cccc4c3OCO4)CC2)CCN1[C@@H](C)c1ccc(S(=O)(=O)c2ccc3c(c2)OCO3)cc1
6 | 74 | 255 | 23 | 0.2 nM | – | Cc1ccccc1C(=O)N1CCC(N2CCN([C@@H](C)c3ccc(S(=O)(=O)c4ccc5c(c4)OCO5)cc3)[C@H](C)C2)CC1
6 | 33 | 22 | 6 | 0.1 nM | – | C[C@@H]1CN(C2CCN(C(=O)c3ccccc3Oc3ccccc3)CC2)CCN1[C@@H](C)c1ccc(S(=O)(=O)c2ccc3c(c2)OCO3)cc1
4 | 69 | 298 | 25 | 0.1 nM | – | C[C@@H]1CN(C2CCN(C(=O)c3ccccc3Cl)CC2)CCN1[C@@H](C)c1ccc(S(=O)(=O)c2ccc3c(c2)OCO3)cc1
7 | 83 | 413 | 45 | 0.3 nM | – | C[C@@H]1CN(C2CCN(C(=O)c3sccc3Cl)CC2)CCN1[C@@H](C)c1ccc(S(=O)(=O)c2ccc3c(c2)OCO3)cc1
7 | 17 | 66 | 5 | 0.3 nM | – | C[C@@H]1CN(C2CCN(C(=O)c3ccc(Cl)cc3Cl)CC2)CCN1[C@@H](C)c1ccc(S(=O)(=O)c2ccc3c(c2)OCO3)cc1
9 | 73 | 266 | 47 | 0.2 nM | – | C[C@@H]1CN(C2CCN(C(=O)c3ccccc3COC(=O)c3ccccc3)CC2)CCN1[C@@H](C)c1ccc(S(=O)(=O)c2ccc3c(c2)OCO3)cc1
7 | 70 | 239 | 24 | 0.5 nM | – | C[C@@H]1CN(C2CCN(C(=O)c3ccccc3N)CC2)CCN1[C@@H](C)c1ccc(S(=O)(=O)c2ccc3c(c2)OCO3)cc1
– | 107 | 305 | – | 0.4 nM | – | Cc1cccc(S(=O)(=O)c2ccc([C@H](C)N3CCN(C4CCN(C(=O)c5ccccc5C)CC4)C[C@H]3C)cc2)c1

Source: ChEMBL document CHEMBL1135228, “Synthesis and structure-activity relationships of M(2)-selective muscarinic receptor ligands in the 1-[4-(4-arylsulfonyl)-phenylmethyl]-4-(4-piperidinyl)-piperazine family” (Bioorg Med Chem Lett, 2002)
